Measured values from ChEMBL document CHEMBL6134774, “Novel benzenesulfonamides containing a dual triazole moiety with selective carbonic anhydrase inhibition and anticancer activity” (RSC Med Chem, 2025).

Legend:
Carbonic anhydrase 9 = Carbonic anhydrase 9 (Homo sapiens, UniProt Q16790); assay: Inhibition of human CA9 assessed as inhibition constant
Outline: (§1)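 Esterase activity of the hCA isoform was followed spectrophotometrically by Verpoorte's method, as the rise in absorbance at 348 nm with p-nitrophenyl acetate as substrate. Increasing inhibitor concentrations were incubated with the substrate, from 1 mg mL−1 DMSO stocks, to derive KI. Results are means of triplicate assays ± SEM.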

Carbonic anhydrase 12 = Carbonic anhydrase 12 (Homo sapiens, UniProt O43570); assay: Inhibition of human CA12 assessed as inhibition constant; outline: as §1
L929 = assay: Cytotoxicity against mouse L929 cells assessed as cell viability measured after 48 hrs by MTT assay; settings: L929, 48 h
A549 = assay: Cytotoxicity against human A549 cells assessed as cell viability measured after 48 hrs by MTT assay; settings: A549, 48 h
Hep 3B2 = assay: Cytotoxicity against human Hep3B cells assessed as cell viability measured after 48 hrs by MTT assay

Sequence of Carbonic anhydrase 12 (O43570 whole entry): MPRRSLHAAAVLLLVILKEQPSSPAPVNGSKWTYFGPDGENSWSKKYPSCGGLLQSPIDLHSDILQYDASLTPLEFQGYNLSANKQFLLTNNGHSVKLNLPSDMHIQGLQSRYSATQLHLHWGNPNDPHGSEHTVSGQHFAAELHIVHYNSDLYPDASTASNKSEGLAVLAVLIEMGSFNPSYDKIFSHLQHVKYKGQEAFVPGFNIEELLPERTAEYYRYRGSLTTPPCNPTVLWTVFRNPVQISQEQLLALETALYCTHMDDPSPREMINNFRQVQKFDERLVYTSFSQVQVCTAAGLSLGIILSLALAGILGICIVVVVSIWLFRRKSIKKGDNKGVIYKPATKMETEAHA

SMILES	Ki (Carbonic anhydrase 9) [µM]	Ki (Carbonic anhydrase 12) [µM]	IC50 (L929) [µM]	IC50 (A549) [µM]	IC50 (Hep 3B2) [µM]
CCCCCCCO/N=C(/C)c1nnn(-c2ccc(S(N)(=O)=O)cc2)c1C	0.196	0.117	–	–	–
O=c1[nH]cc(F)c(=O)[nH]1 [FLUOROURACIL]	–	–	14	100	60.6
